What was measured:
Assay type in all cases: functional, cell-based
[1] = tested on: COLO 205; assay: Growth inhibition of human COLO205 cells after 48 hrs by MTT assay; conditions: COLO 205, 48 h
Procedure, shortened: (§1)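 Cells were from ATCC and grown in RPMI-1640 with 10% fetal calf serum, antibiotics and L-glutamine. Growth was read by MTT after continuous compound exposure, against a DMSO vehicle control, up to a maximum of 100 µM. IC50 came from sigmoidal variable-slope dose–response curves. Triplicates were run in three independent experiments, reported as mean ± SD.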

[2] = tested on: HepG2; assay: Growth inhibition of human HepG2 cells after 48 hrs by MTT assay; conditions: HepG2, 48 h; procedure, shortened: as §1
[3] = tested on: Peritoneal macrophage cell; assay: Inhibition of nitric oxide production in LPS/IFN-gamma-stimulated BALB/c mouse peritoneal macrophages by Griess method
Procedure, shortened: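 Murine peritoneal macrophages were stimulated with LPS (E. coli 055:B5) plus recombinant IFN-γ, and NO in the medium was measured with Griess reagent. Cell viability under the same conditions was checked by MTT. IC50 came from sigmoidal variable-slope dose–response curves. Triplicates were repeated three times (n = 9), reported as mean ± SD.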

Question: COc1cc(C(=O)/C=C/c2ccc(C=O)cc2)cc(OC)c1OC was tested. Which IC50 [1] did it give?
Answer: The IC50 was 68.8 µM.

Question: What about the IC50 [2] of the same compound?
Answer: Its IC50 is > 100 µM.

Question: What about the IC50 [3] of the same compound?
Answer: The IC50 was > 50 µM.

Question: Which results are given for COc1cc(C(=O)/C=C/c2ccc(O)c(O)c2)cc(OC)c1OC?
Answer: IC50 [1]: 19.8 µM; IC50 [2]: 14.9 µM; IC50 [3]: 1.5 µM

Question: COc1cc(/C=C/C(=O)c2cc(OC)c(OC)c(OC)c2)cc(OC)c1OC was tested. Which IC50 [1] did it give?
Answer: Its IC50 is 19.2 µM.

Question: And the IC50 [2]?
Answer: Its IC50 is 19.6 µM.

Question: What about the IC50 [3] of the same compound?
Answer: The IC50 was 2.8 µM.

Question: Which IC50 [1] does the source give for COc1ccc(/C=C/C(=O)c2cc(OC)c(OC)c(OC)c2)cc1OC here?
Answer: Its IC50 is > 100 µM.

Question: What about the IC50 [2] of the same compound?
Answer: The IC50 was 20.3 µM.

Question: What about the IC50 [3] of the same compound?
Answer: Its IC50 is 4.5 µM.

Question: How did the IC50 [1] turn out when COc1cc(C(=O)/C=C/c2ccc(O)cc2)cc(OC)c1OC was run?
Answer: The IC50 was 29.7 µM.

Question: And the IC50 [2]?
Answer: The IC50 was 16 µM.

Question: And the IC50 [3]?
Answer: Its IC50 is 5 µM.

Question: Which IC50 [1] does the source give for COc1cccc(/C=C/C(=O)c2cc(OC)c(OC)c(OC)c2)c1 here?
Answer: The IC50 was 2.2 µM.

Question: And the IC50 [2]?
Answer: The IC50 was 1.8 µM.

Question: What about the IC50 [3] of the same compound?
Answer: The IC50 was 0.3 µM.

Question: COc1ccc(/C=C/C(=O)c2cc(OC)c(OC)c(OC)c2)cc1 was tested. Which IC50 [1] did it give?
Answer: Its IC50 is 46.4 µM.

Question: What about the IC50 [2] of the same compound?
Answer: Its IC50 is 49.5 µM.

Question: And the IC50 [3]?
Answer: Its IC50 is 7.6 µM.

Question: What does the source list for COc1cc(C(=O)/C=C/c2ccc(C)cc2)cc(OC)c1OC?
Answer: IC50 [1]: 41.5 µM; IC50 [2]: 52 µM; IC50 [3]: 4.5 µM

Question: How did the IC50 [1] turn out when COc1cc(C(=O)/C=C/c2ccc(N(C)C)cc2)cc(OC)c1OC was run?
Answer: Its IC50 is 75 µM.

Question: And the IC50 [2]?
Answer: Its IC50 is 30 µM.

Question: And the IC50 [3]?
Answer: The IC50 was 27 µM.

Question: Which results are given for COc1cc(/C=C/C(=O)c2cc(OC)c(OC)c(OC)c2)ccc1O?
Answer: IC50 [1]: > 100 µM; IC50 [2]: > 100 µM; IC50 [3]: 0.3 µM

Question: How did the IC50 [1] turn out when COc1cc(C(=O)/C=C/c2cccc(O)c2)cc(OC)c1OC was run?
Answer: The IC50 was 49 µM.

Question: What about the IC50 [2] of the same compound?
Answer: The IC50 was 94 µM.

Question: What about the IC50 [3] of the same compound?
Answer: Its IC50 is 13.5 µM.

Question: For COc1cccc(/C=C/C(=O)c2cc(OC)c(OC)c(OC)c2)c1O, which IC50 [1] is on record?
Answer: The IC50 was 13 µM.

Question: And the IC50 [2]?
Answer: The IC50 was 13.5 µM.

Question: What about the IC50 [3] of the same compound?
Answer: Its IC50 is 3 µM.

Question: With COc1cc(C(=O)/C=C/c2ccccc2C=O)cc(OC)c1OC as the compound, how does the IC50 [1] read?
Answer: The IC50 was 88 µM.

Question: What about the IC50 [2] of the same compound?
Answer: Its IC50 is > 100 µM.

Question: What about the IC50 [3] of the same compound?
Answer: Its IC50 is 27 µM.

Question: Which results are given for COc1cc(C(=O)/C=C/c2ccc([N+](=O)[O-])cc2)cc(OC)c1OC?
Answer: IC50 [1]: 43 µM; IC50 [2]: > 100 µM; IC50 [3]: 30 µM

Question: Which IC50 [1] does the source give for COc1ccc(/C=C/C(=O)c2cc(OC)c(OC)c(OC)c2)c(OC)c1 here?
Answer: The IC50 was 82.5 µM.

Question: What about the IC50 [2] of the same compound?
Answer: The IC50 was > 100 µM.

Question: And the IC50 [3]?
Answer: Its IC50 is > 50 µM.

Question: With COc1cc(C(=O)/C=C/c2cccc(C=O)c2)cc(OC)c1OC as the compound, how does the IC50 [1] read?
Answer: Its IC50 is 22.5 µM.

Question: What about the IC50 [2] of the same compound?
Answer: The IC50 was > 100 µM.

Question: And the IC50 [3]?
Answer: The IC50 was > 50 µM.

Question: What does the source list for COc1cccc(/C=C/C(=O)c2cc(OC)c(OC)c(OC)c2)c1OC?
Answer: IC50 [1]: 13.2 µM; IC50 [2]: 11.5 µM; IC50 [3]: 2.4 µM

Question: What does the source list for COc1cc(C(=O)/C=C/c2cc([N+](=O)[O-])ccc2O)cc(OC)c1OC?
Answer: IC50 [1]: 76 µM; IC50 [2]: > 100 µM; IC50 [3]: 4.4 µM

Question: What does the source list for COc1cc(OC)c(OC)cc1/C=C/C(=O)c1cc(OC)c(OC)c(OC)c1?
Answer: IC50 [1]: 18.6 µM; IC50 [2]: 16.1 µM; IC50 [3]: 4.6 µM

Question: Which results are given for COc1cc(C(=O)/C=C/c2cc(O)ccc2O)cc(OC)c1OC?
Answer: IC50 [1]: > 100 µM; IC50 [2]: > 100 µM; IC50 [3]: > 50 µM

Question: COc1cc(C(=O)/C=C/c2ccc(Br)cc2)cc(OC)c1OC was tested. Which IC50 [1] did it give?
Answer: The IC50 was 22.5 µM.

Question: And the IC50 [2]?
Answer: The IC50 was 80 µM.

Question: What about the IC50 [3] of the same compound?
Answer: Its IC50 is 20 µM.

Question: What does the source list for COc1cc(C(=O)/C=C/c2ccc(F)cc2)cc(OC)c1OC?
Answer: IC50 [1]: 25.7 µM; IC50 [2]: 22 µM; IC50 [3]: 17.6 µM

Question: Which IC50 [1] does the source give for COc1ccc(/C=C/C(=O)c2cc(OC)c(OC)c(OC)c2)cc1O here?
Answer: Its IC50 is 11.2 µM.

Question: And the IC50 [2]?
Answer: Its IC50 is 10.6 µM.

Question: What about the IC50 [3] of the same compound?
Answer: Its IC50 is 1.3 µM.

From ChEMBL document CHEMBL1153079, “Synthesis and biological evaluation of 3',4',5'-trimethoxychalcone analogues as inhibitors of nitric oxide production and tumor cell proliferation” (Bioorg Med Chem, 2009)
